Compound activity: PubChem BioAssay, several laboratories
SR-BI DiI inh – mouse SR-BI HDL lipid transfer inhibition. Q61009. inhibition, % at 12.5 µM. ldlA[mSR-BI] CHO cells, DiI-HDL uptake fluorescence, 3 h. hit rate 0.96% among 320,000;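 active = mean replicate inhibition of at least 70% and a set share of replicates each scoring 70 or more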;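 also: 0% = median of neutral control wells and 100% = median of positive control wells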
SR-BI uptake up – activators of SR-BI mediated HDL lipid uptake | CHO ldlA[mSR-BI] cells, DiI-HDL uptake fluorescence, 3 h; 100 = double the neutral-control signal | activation, % at 12.5 µM | hit rate 0.096% among 320,000;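 active = mean replicate activation of at least 60% and every replicate at or above 60%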;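 also: 0% = median plate neutral-control signal and 100% = twice that signal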
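material = CHO ldlA[mSR-BI] cells | medium = Ham's F12 with 0.5% BSA, HEPES 25 mM, pH 7.4 | reagent = fluorescent DiI-HDL, 10 µg/mL final | compound dosing = single-point compound dose | incubation = 3 h, 37 °C | measured by = bottom-read fluorescence, 550/595 nm | measure = HDL uptake via cellular fluorescence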
JMJD2C inh – inhibitors of human GASC-1 (JMJD2C) demethylase. inhibition, % at 2.35 µM. AID 2099. GST-JMJD2C(1-420) H3K9me3 demethylation, DELFIA europium. hit rate 0.069% among 330,000. Q9H3R0;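 active = more than half of a compound's replicate wells show inhibition beyond 50%, single wells judged on their own value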;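 also: signal counts dimethyl H3K9 product captured on neutravidin plate; 0% = median of DMSO wells and 100% = 0.3 times that DMSO median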
Target sequence (Q9H3R0 1-420 limits assumed): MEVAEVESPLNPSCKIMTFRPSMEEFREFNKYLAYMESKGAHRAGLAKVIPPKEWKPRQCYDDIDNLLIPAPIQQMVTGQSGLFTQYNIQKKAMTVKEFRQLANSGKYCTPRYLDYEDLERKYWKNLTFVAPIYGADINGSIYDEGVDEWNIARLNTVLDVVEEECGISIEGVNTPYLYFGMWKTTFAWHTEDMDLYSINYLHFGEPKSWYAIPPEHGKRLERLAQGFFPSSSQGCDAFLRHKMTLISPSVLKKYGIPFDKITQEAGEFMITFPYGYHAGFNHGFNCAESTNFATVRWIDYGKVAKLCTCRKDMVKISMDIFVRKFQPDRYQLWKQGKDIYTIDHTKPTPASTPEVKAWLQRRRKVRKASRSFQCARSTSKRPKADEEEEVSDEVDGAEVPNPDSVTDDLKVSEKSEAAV
FXN GAA850 act – increases GAA850 frataxin promoter reporter activity; AID 540364; activation, % at 6 µM; hit rate 0.56% among 360,000; HEK293 lucGAA850 FXN promoter luciferase reporter, 24 h; percent of 10 µM SAHA response;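 active = activation above the average of all compounds screened plus 3 SD, cutoff fixed separately per campaign, cut at about 7.5% in these data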;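 also: 0% = DMSO wells and 100% = 10 µM SAHA wells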
AHR activator – activators of human aryl hydrocarbon receptor; AID 2796; AHR-responsive luciferase reporter cells, luminescence; P35869; hit rate 2.5% among 320,000; activation, % at 5 µM; in the data active = activation above about 47%;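 also: 0% = vehicle wells and 100% = reference agonist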
Starred values were filed as active, the others as inactive; . = no result shown. Most compounds without a hit are left out; they make up all but 3.7% or so of the library.

SMILES | SR-BI DiI inh | SR-BI uptake up | JMJD2C inh | FXN GAA850 act | AHR activator
CCCOc1ccc(-c2csc(NC(=O)CN3C(=O)CCC3=O)n2)cc1 | 9 | -9 | 5 | 2 | 14
CCOc1ccc(C(=O)NCC(=O)N2CCC(C)CC2)cc1OCC | 21 | -21 | 24 | 1 | -1
O=C(Cc1cccs1)N1CCN(S(=O)(=O)c2ccc(Cl)c(C(F)(F)F)c2)CC1 | -12 | 12 | -3 | 1 | 0
O=C(NC(=S)NNC(=O)c1ccccc1O)c1cccs1 | 114* | -114 | -2 | 2 | 15
O=C(NC(=S)Nc1cccc2cccnc12)c1ccccc1 | . | . | -8 | 1 | 32
CCC1c2ccc(C)n2CCN1C(=O)Nc1ccccc1OC (configuration not stated) | 16 | -16 | -9 | 6 | 48*
O=C(NNS(=O)(=O)c1ccccc1)C1CCN(S(=O)(=O)c2ccccc2)CC1 | -16 | 16 | 3 | -2 | 1
Cc1cccc(-c2nc(Nc3cccc(O)c3)c3ccccc3n2)c1 | 64 | -64 | -29 | 0 | 68*
O=C(Nc1ccc(Cl)cc1)Nc1ccc(Cl)c(Cl)c1 | . | . | 1 | . | 21
O=C1c2cc(S(=O)(=O)NCCO)ccc2-c2ccc(S(=O)(=O)NCCO)cc21 | 1 | -1 | -3 | 1 | -3
Cc1ccc(NC(=O)C(=O)c2cn(CC(=O)N3CCCCC3)c3ccccc23)cc1 | 3 | -3 | 1 | 1 | 3
O=C(O)CCC(=O)Nc1cccc(-c2csc(-c3ccccc3)n2)c1 | -2 | 2 | -8 | -6 | -8
Cc1ccccc1NC(=O)c1ccccc1NC(=O)c1ccco1 | 29 | -29 | -1 | 2 | 26
CCc1nnc(NC(=O)CSc2nnc(C3CC3)n2C)s1 | -5 | 5 | -7 | 1 | 3
CC(=O)N(c1cccc(C(F)(F)F)c1)c1nc(/C=C/C(=O)O)cs1 | 1 | -1 | -11 | 1 | 73*
COc1cc(C)c(/C=C(\C#N)C(=O)Nc2cccc(C)c2)cc1C(C)C | 30 | -30 | -36 | 3 | -1
COc1cccc(C(=O)/C=C2\NCCc3cc(OC)c(OC)cc32)c1 | 34 | -34 | 4 | 3 | 53*
O=C(Cn1nc(-c2ccccc2)ccc1=O)NCc1ccc2c(c1)OCO2 | 3 | -3 | 0 | -1 | 68*
CCN(CC)S(=O)(=O)c1ccc(S(=O)(=O)N2CCCC(C(=O)NC3CC3)C2)cc1 (configuration not stated) | . | . | 2 | 2 | 0
CCOc1cccc(/C=N/NC(=S)Nc2ccccc2[N+](=O)[O-])c1O | 128* | -128 | -8 | -14 | 6
O=C(COc1ccccc1)Nc1ccccc1N1CCN(c2ccccc2)CC1 | 64 | -64 | -6 | 1 | -2
Cc1sc2nc(SCC(=O)N3CCOCC3)[nH]c(=O)c2c1-c1ccccc1 | -34 | 34 | 12 | 0 | 49*
CC(=O)Nc1ccc(S(=O)(=O)NCCC(=O)OCC(=O)c2cccc(Br)c2)cc1 | 13 | -13 | . | -1 | .
O=C(Nc1ccc(NC(=O)c2cc3ccccc3o2)cc1)c1ccco1 | 10 | -10 | 9 | 0 | -2
CCCCNc1c(-c2ccc(-c3ccc(C(C)=O)cc3)c(OC)c2)nc2cnccn12 | 73* | -73 | 3 | -2 | 18
SMILES | SR-BI DiI inh | SR-BI uptake up | JMJD2C inh | FXN GAA850 act | AHR activator
COc1ccc(C)cc1NC(=O)C1CCN(C(=O)C2CC(=O)N(c3ccc(C)cc3)C2)CC1 (configuration not stated) | 89* | -89 | -2 | 4 | 0
O=C(Nc1nc2ccccc2s1)C1CCN(S(=O)(=O)c2cc([N+](=O)[O-])ccc2Cl)CC1 | . | . | 0 | -7 | 12
Cc1cc2nc(-c3ccc(SCc4ccccn4)nc3)[nH]c2cc1C | 18 | -18 | -4 | -1 | 48*
Cc1ccc(OCC(=O)NNC(=O)CSc2ncnc3sc(C)c(C)c23)cc1 | -11 | 11 | -18 | 0 | 0
CC1(C)Oc2ccc(C(=O)NC3CC3)cc2N(CC(=O)N2CCOCC2)C1=O | 17 | -17 | -8 | -1 | 74*
O=C(NC(=S)Nc1nc(-c2ccccc2)cs1)c1cccs1 | 4 | -4 | 22 | 1 | 68*
CSc1nc(-c2ccccc2)nc(N)c1C(C)=O | . | . | -2 | . | 20
Cc1ccc2c(c1)c1c3n2CCN(C=O)C3CCC1 (configuration not stated) | 23 | -23 | 5 | 1 | 53*
CCCC1=[N+](CC(=O)c2ccccc2)CCn2c(C)ccc21 | 9 | -9 | -14 | -1 | 49*
O=C(NNc1nc(=O)c2cccnc2s1)c1ccccc1O | 49 | -49 | -11 | 0 | 49*
CC(=O)Nc1ccc(NC(=O)COc2cccc3c2OC(C)(C)C3)cc1 | 31 | -31 | 5 | 1 | 5
O=C1C[C@@H](c2ccc(O)cc2)Oc2cc(O)cc(O)c21 | -25 | 25 | 6 | 0 | -4
O=C(NNC(=O)c1ccccc1-n1cccc1)c1ccc(Cl)cc1 | -4 | 4 | -40 | -1 | 62*
CCCSc1nnc2n(C)c(=O)c3c4c(sc3n12)CCC4 | -22 | 22 | -2 | 3 | 78*
Cc1ccc(-c2nc3cc(C)ccc3o2)cc1 | -6 | 6 | -6 | -1 | 12
COc1ccc(S(=O)(=O)CC2(O)CCN(C(=O)CC(C)C)CC2)cc1 | -11 | 11 | -2 | 0 | -1
COc1ccc(-c2cc(C(=O)N(C)Cc3ccc(F)cc3)c3ccccc3n2)cc1OC | 57 | -57 | 5 | 0 | 64*
O=C(CN1CCCC1c1ccc2c(c1)OCCO2)NC(=O)Nc1ccccc1 (configuration not stated) | -4 | 4 | -7 | -1 | 0
O=C(N/N=C/c1ccc(Br)s1)c1c[nH]c2ccccc12 | -10 | 10 | 0 | 4 | 146*
NC(=O)c1cc(Cl)ccc1OCC(=O)Nc1ccc2c(c1)OCO2 | 14 | -14 | 0 | 5 | 51*
Cc1cc(C)c(NC(=O)CSc2nc3ccc(NC(=O)CSc4nnnn4-c4ccccc4)cc3s2)c(C)c1 | 77* | -77 | 9 | 2 | 5
C[C@H](CO)N1C[C@H](C)[C@@H](CN(C)S(=O)(=O)c2ccc(F)cc2)Oc2ccc(NC(=O)NC3CCCCC3)cc2C1=O | . | . | . | -1 | 0
O=P1(c2ccccc2)C=Cn2c1cc1c2CCCC1 (configuration not stated) | 17 | -17 | -1 | 1 | 2
Cc1ccc(C(=O)c2nc(C(=O)NCCO)nc3ccccc23)cc1 | -1 | 1 | 1 | 0 | 48*
CCC1(C(=O)OC)NC(c2ccco2)C2C(=O)N(c3ccc(C)cc3)C(=O)C21 (configuration not stated) | -158 | 158* | 7 | -1 | 5
CC(Sc1ccc2c(c1)OCCO2)C(=O)Nc1ccc(N2CCOCC2)cc1 (configuration not stated) | 13 | -13 | -6 | 0 | 0
